Paper PMC6607395 (Molecular Pharmaceutics, 2019)

How the values were obtained:
DU145 (PSMA−) tumors = experiment: In vivo imaging and biodistribution, DU145 xenograft; set-up: species or system mouse; conditions: DU145 model, 17 nmol/kg tail vein, 1–72 h
LNCaP (PSMA+) tumors = experiment: In vivo imaging and biodistribution, LNCaP xenograft; set-up: species or system mouse; conditions: for ex vivo tissue biodistribution: 72 h postinjection, 17 nmol/kg; for whole body fluorescence signal over time: LNCaP model, 17 nmol/kg tail vein, 1–72 h
How it was run: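 Male athymic nu/nu mice (5 weeks old) carried subcutaneous LNCaP (5 × 10^6 cells) or DU145 (1 × 10^6 cells) flank tumours in 1:1 HBSS/Matrigel, grown to 100–150 mm3. Each received one tail-vein injection of 17 nmol/kg in 1% DMSO/99% saline (n = 3). Whole-body imaging ran at 1, 4, 24, 48 and 72 h (ex 685, em 800 nm). At 72 h, tumours, liver, kidney, heart and blood were excised, rinsed, weighed and imaged ex vivo, and mean AFU/mg was calculated.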

[1] = Pharmacokinetic profile in rats; conditions: rat; for presence in plasma over time: single IV 0.1 μmol/kg
rhPSMA = rhPSMA (Homo sapiens, UniProt Q04609); experiment: PSMA enzyme inhibition assay; assay type: biochemical
human TTR = human TTR (Homo sapiens, UniProt P02766); experiment: Fluorescence polarization; assay type: binding
TTR in human serum = TTR in human serum (Homo sapiens, UniProt P02766); experiment: Fluorescent probe exclusion; assay type: binding; conditions: for TTR occupancy: 10 μM ligand, human serum (TTR ∼5 μM), after 3 h relative to probe alone
[2] = biological target: Cathepsin B from human liver (Homo sapiens, UniProt P07858); experiment: MMAE release following cathepsin B cleavage; assay type: in vitro ADME; conditions: 20 μM compound, cathepsin B 100 nM, pH 5.5, 37 °C, within 15 min
How it was run: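 Human liver cathepsin B was activated for 15 min at ambient temperature in 25 mM sodium acetate, 1 mM EDTA and 9.2 mM DTT, pH 5.5. It was then used at 100 nM with 20 μM substrate in 25 mM sodium acetate/1 mM EDTA, pH 5.5, at 37 °C. Aliquots taken at 0, 15, 30 min, 1 h and 2 h were quenched in acidified acetonitrile–water, chilled and centrifuged. Free MMAE was quantified by HPLC-UV at 210 nm, and its identity was confirmed by LC–MS/MS.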

Sequence of rhPSMA (Q04609 whole entry): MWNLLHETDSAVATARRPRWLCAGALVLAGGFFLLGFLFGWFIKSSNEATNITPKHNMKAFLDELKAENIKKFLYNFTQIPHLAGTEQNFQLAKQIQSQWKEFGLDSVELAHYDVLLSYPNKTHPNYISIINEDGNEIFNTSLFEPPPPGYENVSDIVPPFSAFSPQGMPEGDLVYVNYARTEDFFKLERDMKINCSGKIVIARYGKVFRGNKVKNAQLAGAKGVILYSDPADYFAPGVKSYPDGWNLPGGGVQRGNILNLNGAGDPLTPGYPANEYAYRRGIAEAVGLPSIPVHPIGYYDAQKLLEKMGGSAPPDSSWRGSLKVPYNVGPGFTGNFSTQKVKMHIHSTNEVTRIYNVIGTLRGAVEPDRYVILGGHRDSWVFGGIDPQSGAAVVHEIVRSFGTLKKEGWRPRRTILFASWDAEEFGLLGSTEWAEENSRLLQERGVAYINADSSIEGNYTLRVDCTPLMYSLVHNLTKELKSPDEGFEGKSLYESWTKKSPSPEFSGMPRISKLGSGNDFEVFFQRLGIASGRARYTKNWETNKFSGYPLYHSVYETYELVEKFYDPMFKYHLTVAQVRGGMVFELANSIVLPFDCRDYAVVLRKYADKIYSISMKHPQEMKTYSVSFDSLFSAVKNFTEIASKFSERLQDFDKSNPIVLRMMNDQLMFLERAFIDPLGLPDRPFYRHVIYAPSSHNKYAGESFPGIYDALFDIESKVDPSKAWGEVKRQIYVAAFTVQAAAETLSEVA

Row | Structure (SMILES) | whole body fluorescence signal over time (DU145 (PSMA−) tumors) | ex vivo tissue biodistribution (LNCaP (PSMA+) tumors) | whole body fluorescence signal over time (LNCaP (PSMA+) tumors) | presence in plasma over time [1] | Ki (rhPSMA; Ki on PSMA, absence of TTR) [nM] | Kd (human TTR) [nM] | TTR occupancy (TTR in human serum) [%] | also measured
1 | C#CC[C@H](NC(=O)CCCCC[N+]1=C(C=CC2=CC(=CC=C3N(C)c4ccc(S(=O)(=O)O)cc4C3(C)C)CCC2)C(C)(C)c2cc(S(=O)(=O)[O-])ccc21)C(=O)NCCCCCC(=O)NCCCC[C@H](NC(=O)N[C@@H](CCC(=O)O)C(=O)O)C(=O)O [BFM1] | significantly reduced at 4 h postinjection and reduced to the background level at 24 h | accumulated predominantly in PSMA expressing LNCaP tumors, with no substantial fluorescence activity in other tissues except kidneys | significantly reduced at 4 h postinjection and reduced to the background level at 24 h | no measurable amount of BFM1 after 4 h | 20.7 | – | – | –
2 | Cc1n[nH]c(C)c1CCCOc1cc(OCCCCCCNCCOCCn2cc(C[C@H](NC(=O)CCCCC[N+]3=C(C=CC4=CC(=CC=C5N(C)c6ccc(S(=O)(=O)O)cc6C5(C)C)CCC4)C(C)(C)c4cc(S(=O)(=O)[O-])ccc43)C(=O)NCCCCCC(=O)NCCCC[C@H](NC(=O)N[C@@H](CCC(=O)O)C(=O)O)C(=O)O)nn2)cc(C(=O)O)c1 [TFM1] | maintained a very high fluorescence signal at 4 h and the signal was maintained for up to 48 h postinjection | accumulated predominantly in PSMA expressing LNCaP tumors, with no substantial fluorescence activity in other tissues except kidneys | maintained a very high fluorescence signal at 4 h and the signal was maintained for up to 48 h postinjection | still present even after 24 h | 32.8 | 374 | 57.6 ± 1.9 | fold enhanced uptake in LNCaP compared to BFM1 (LNCaP (PSMA+) tumors; excised tumors, 72 h): ~3 fold; fold higher fluorescent signal in LNCaP compared to DU145 tumors (LNCaP (PSMA+) tumors; excised tumors, 72 h): ~7 fold; fold higher MRT compared to BFM1 ([1]; IV 0.1 μmol/kg): ~16 fold; fold increase in t1/2 compared to BFM1 ([1]; IV 0.1 μmol/kg): ~6.6 fold; Ki (rhPSMA; Ki on PSMA in the presence of TTR, 1 μM TTR): 33.8 nM
3 | CC[C@H](C)[C@@H]([C@@H](CC(=O)N1CCC[C@H]1[C@H](OC)[C@@H](C)C(=O)N[C@H](C)[C@@H](O)c1ccccc1)OC)N(C)C(=O)[C@@H](NC(=O)[C@H](C(C)C)N(C)C(=O)OCc1ccc(NC(=O)[C@H](CCCNC(N)=O)NC(=O)[C@@H](NC(=O)CCCCCN2C(=O)CC(SCCC(=O)N[C@@H](Cc3cn(CCOCCNCCCCCCOc4cc(OCCCc5c(C)n[nH]c5C)cc(C(=O)O)c4)nn3)C(=O)NCCCCCC(=O)NCCCC[C@H](NC(=O)N[C@@H](CCC(=O)O)C(=O)O)C(=O)O)C2=O)C(C)C)cc1)C(C)C (stereo partly shown) [TFM2] | – | – | – | – | – | – | – | MMAE release [2]: 98%
4 | Cc1n[nH]c(C)c1CCCOc1cc(OCCCCCCN)cc(C(=O)O)c1 [ligand 2] | – | – | – | – | – | 48.9 | – | receptor occupancy at 10 µM (TTR in human serum; read-out: TTR occupancy): 80.4 ± 0.7%
5 | C#CCC(N)C(=O)NCCCCCC(=O)NCCCCC(NC(=O)NC(CCC(=O)O)C(=O)O)C(=O)O (stereo not shown) [ligand 22] | – | – | – | – | 9.5 | – | – | –
6 | O=C(O)c1ccc2nc(-c3cc(Cl)cc(Cl)c3)oc2c1 [tafamidis, reference compound] | – | – | – | – | – | – | 50.8 ± 2.0 | –
